Experiments:
Rattus norvegicus [1] = test: Intrinsic total body clearance in Crj:CD(SD)IGS rat at 0.125 mg/hr, iv administered as continuous infusion by HPLC based liquid scintillation counting analysis; format: ADME, organism-based; details: in vivo
Summary of the method: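 Rats received a continuous iv infusion of [14C]M-III at 0.125 mg/rat/h, with probenecid co-infused at 16, 31 or 62 mg/h/kg or vehicle alone, for 5 h. Arterial plasma was sampled during infusion. CLtot = infusion rate / steady-state plasma M-III (120–180 min). Unbound fraction was measured by ultrafiltration of 5-h plasma (10,000 MWCO, 1500g, 37°C, 10 min). CLint = CLtot / unbound ratio.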

[2] = Drug excretion in Crj:CD(SD)IGS rat feces assessed as excretion ratio of [14C] at 0.5 mg/kg, iv administered as bolus dose measured from 0 to 24 hrs by HPLC-based liquid scintillation counting analysis; format: ADME, organism-based; parameters: dose 0.5 mg/kg, route intravenous; details: in vivo
Summary of the method: (§1)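 Male rats in metabolic cages with urine/feces separator, or beagle dogs, after a 0.5 mg/kg iv bolus of [14C]M-III in saline. Radioactivity in urine and feces collected 0–24 h (rats) or 0–168 h (dogs) was counted and expressed as percent of dose. Mean ± S.D., n = 3.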

[3] = AUC infinity in Crj:CD(SD)IGS rat at 0.5 mg/kg, iv administered as bolus dose by HPLC-based liquid scintillation counting analysis; format: ADME, organism-based; parameters: time infinity, dose 0.5 mg/kg, route intravenous; details: plasma
Summary of the method: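 Male Crj:CD(SD)IGS rats (285–324 g, 8 weeks) were given [14C]M-III in saline (0.5 mg/ml) as an IV bolus of 0.5 mg–2.6 MBq/kg. Tail-vein blood was sampled from 5 min to 24 h to give heparinized plasma. After acetonitrile deproteinization, samples went through HPLC with fraction collection and scintillation counting. AUCinf = AUClast + Clast/kel, with terminal kel from linear regression; n = 3.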

[4] = Apparent volume of distribution in Beagle dog at 0.5 mg/kg, iv administered as bolus dose by HPLC-based liquid scintillation counting analysis; format: ADME, organism-based, Canis lupus familiaris; parameters: dose 0.5 mg/kg, route intravenous; details: in vivo, read-out: Vd(app)
Summary of the method: (§2)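 [14C]M-III in saline given as a single iv bolus at 0.5 mg/kg to male rats (tail-vein blood, 5 min–24 h) or male beagle dogs (cephalic-vein blood, 5 min–168 h). Heparinized plasma counted for radioactivity; M-III quantified by HPLC with fraction collection and liquid scintillation counting. C5 min read directly; terminal t1/2 by linear regression, kel = ln2/t1/2, Vd = dose/back-extrapolated C0, CLtot = dose/AUCinf. Mean ± S.D., n = 3.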

Rattus norvegicus [5] = test: Unbound renal clearance in Crj:CD(SD)IGS rat at 0.5 mg/kg, iv administered as bolus dose measured from 0 to 24 hrs by HPLC-based liquid scintillation counting analysis; format: ADME, organism-based, Kidney; parameters: dose 0.5 mg/kg, route intravenous; details: in vivo
Summary of the method: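 Male Crj:CD(SD)IGS rats received [14C]M-III in saline as an IV bolus at 0.5 mg–2.6 MBq/kg. Urine was collected in metabolic cages over 0–24 h. M-III in urine was taken as total urinary 14C times the M-III fraction, measured by direct HPLC, 1-min fraction collection and scintillation counting. CLrenal = urinary M-III / AUC. Unbound CLrenal = CLrenal / free fraction, from in vivo ultrafiltration binding. n = 3.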

[6] = Drug excretion in Beagle dog feces assessed as excretion ratio of [14C] at 0.5 mg/kg, iv administered as bolus dose measured from 0 to 168 hrs by HPLC-based liquid scintillation counting analysis; format: ADME, organism-based, Canis lupus familiaris; parameters: dose 0.5 mg/kg, route intravenous; details: in vivo; summary of the method: as §1
[7] = Apparent volume of distribution in Crj:CD(SD)IGS rat at 0.5 mg/kg, iv administered as bolus dose by HPLC-based liquid scintillation counting analysis; format: ADME, organism-based; parameters: dose 0.5 mg/kg, route intravenous; details: in vivo, read-out: Vd(app); summary of the method: as §2
[8] = Terminal half life in Crj:CD(SD)IGS rat at 0.5 mg/kg, iv administered as bolus dose by HPLC-based liquid scintillation counting analysis; format: ADME, organism-based; parameters: dose 0.5 mg/kg, route intravenous; details: in vivo, read-out: beta t1/2 (converted); summary of the method: as §2
[9] = AUC infinity in Beagle dog at 0.5 mg/kg, iv administered as bolus dose by HPLC-based liquid scintillation counting analysis; format: ADME, organism-based, Canis lupus familiaris; parameters: time infinity, dose 0.5 mg/kg, route intravenous; details: plasma
Summary of the method: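 Male beagles (7.4–10.0 kg) got a single IV injection of [14C]M-III in saline (2.5 mg/ml), 0.5 mg–1.0 MBq/kg. Cephalic-vein blood was taken from 5 min to 168 h and spun for heparinized plasma. Plasma was deproteinized with acetonitrile, run on reverse-phase HPLC and collected as 1-min fractions counted by LSC. AUCinf = AUClast + Clast/kel; n = 3.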

clearance (Rattus norvegicus [1]): 130 mL/min/kg
Drug excretion [2]: 10.3%
AUC(0-inf) [3]: 0.802 µg·h/mL
Vd [4]: 0.0989 L/kg
CL free (Rattus norvegicus [5]): 96.3 mL/min/kg
Drug excretion [6]: 7.7%
Vd [7]: 0.14 L/kg
half-life [8]: 4.1 h
AUC(0-inf) [9]: 596 µg·h/mL
SMILES: N[14c]1[14cH][14cH][14c](OS(=O)(=O)O)[14cH][14c]1Cl

From ChEMBL document CHEMBL3526115, “Differences in the pharmacokinetics of 4-amino-3-chlorophenyl hydrogen sulfate, a metabolite of resatorvid, in rats and dogs” (Drug Metab Dispos, 2012)
